Test results: ChEMBL document CHEMBL1124776, “Studies on hindered phenols and analogues. 2. 1,3-Benzoxathioles having SRS-A inhibiting activity” (J Med Chem, 1990)
Converted amounts (≈) assume the structure as drawn.

Assays:
[1] = tested on: superoxide radical (cell-free, no organism); assay: The concentration of compound required to inhibit generation of superoxide by 50 percent electrochemically
Rattus norvegicus = species: Rattus norvegicus; assay: LPO-lowering activity was estimated by the IC50 value of compound in rat liver microsomal lipid peroxidation; type: functional
Outline: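 Rat liver microsomes were reacted with compound plus cysteine (500 μM) and ferrous sulfate (5 μM), following the ferrous sulfate/cysteine method. Lipid peroxide was measured by the thiobarbituric acid method. IC50 (μg/mL) is the concentration giving 50% inhibition of lipid peroxide formation.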

Cavia porcellus = species: Cavia porcellus; assay: Evaluated for inhibition of the formation and release of SRS-A in isolated guinea pig ileum; type: functional
Outline: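 Guinea pig (Hartley, male) lung slices from sensitized animals were preincubated with compound for 15 min, then challenged with albumin antigen. SRS-A formed and released was bioassayed by superfusion over isolated guinea pig ileum. IC50 (μM) came from a least-squares regression of percent inhibition against dose, with 95% confidence limits by Fieller's equation.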

[2] = Rattus norvegicus, Liver, read-out: IC50

Row | Molecule | Q1/2 [1] | IC50 (Rattus norvegicus; [2]) | IC50 (Cavia porcellus) | IC50 (Rattus norvegicus)
1 | VITAMIN E [listing 1 of 2 here] | 4.4 mM | – | – | –
2 | CCCCCCCCCCCCCCCCCCCC1Oc2c(C)c(C)c(O)c(C)c2S1 (stereo unspecified) | 1.8 mM | > 1 µg/mL | – | –
3 | CCC1Oc2c(C)c(C)c(O)c(C)c2S1 (stereo unspecified) | 1.3 mM | < 0.1 µg/mL | 4.5 µM | –
4 | CCCCC1Oc2c(C)c(C)c(O)c(C)c2S1 (stereo unspecified) | 1.6 mM | < 0.1 µg/mL | 11.9 µM | –
5 | Cc1c(C)c2c(c(C)c1O)SC(c1ccccc1)O2 (stereo unspecified) | 2.4 mM | < 0.1 µg/mL | 6.6 µM | –
6 | Cc1c(C)c2c(c(C)c1O)SC(CCCO)O2 (stereo unspecified) | 2.2 mM | 0.1 µg/mL (≈ 0.393 µM) | 1.5 µM | –
7 | Cc1c(C)c2c(c(C)c1O)CCC(C)(C)O2 [APC-100] | 2.4 mM | < 0.1 µg/mL | – | –
8 | CCCCCCC1Oc2c(C)c(C)c(O)c(C)c2S1 (stereo unspecified) | 1.6 mM | 0.1 µg/mL (≈ 0.357 µM) | > 35.6 µM | –
9 | VITAMIN E [listing 2 of 2 here] | – | – | – | > 1 µg/mL
10 | Cc1cc(C(C)(C)C)c(O)c(C(C)(C)C)c1 [BUTYLATED HYDROXYTOLUENE] | 0.45 mM | – | – | –
11 | Oc1ccc2c(c1)SCO2 | 6.2 mM | > 1 µg/mL | > 64.8 µM | –
12 | Cc1c(C)c2c(c(C)c1O)SCO2 | 1.3 mM | < 0.1 µg/mL | 2.4 µM | –
13 | Cc1c(C)c2c(c(C)c1O)CCC(C)(C(=O)O)O2 (stereo unspecified) [TROLOX] | 1.9 mM | > 1 µg/mL | – | –
14 | NC1=NN(c2cccc(C(F)(F)F)c2)CC1 [BW-755C] | – | – | 136 µM | –
15 | Cc1c(C)c2c(c(C)c1O)SC(C)O2 (stereo unspecified) | 1.6 mM | < 0.1 µg/mL | 2.1 µM | –
16 | Cc1c(C)c2c(c(C)c1O)SC(CCC(N)=O)O2 (stereo unspecified) | 2.3 mM | 0.3 µg/mL (≈ 1.12 µM) | 3.1 µM | –
17 | CCCCCCCC1Oc2c(C)c(C)c(O)c(C)c2S1 (stereo unspecified) | 1.4 mM | < 0.1 µg/mL | > 33.9 µM | –
18 | Cc1c(C)c2c(c(C)c1O)CCC(C)(CO)O2 (stereo unspecified) | 2 mM | 0.3 µg/mL (≈ 1.27 µM) | – | –
19 | CCCC1Oc2c(C)c(C)c(O)c(C)c2S1 (stereo unspecified) | 1.4 mM | < 0.1 µg/mL | 3.8 µM | –
20 | CC1Oc2cc(C(C)(C)C)c(O)cc2S1 (stereo unspecified) | – | 0.1 µg/mL (≈ 0.446 µM) | 11.2 µM | –
21 | CC(C)(C)c1cc(/C=C2\CCOC2=O)cc(C(C)(C)C)c1O | – | – | 147 µM | –
22 | Cc1c(C)c2c(c(C)c1O)SC(CCC(=O)O)O2 (stereo unspecified) | 1.8 mM | > 1 µg/mL | > 37.2 µM | –
